The values below come from ChEMBL document CHEMBL2150890, “Antioxidant properties of Mannich bases” (Bioorg Med Chem Lett, 2012).

In data set [1] the test system is Radical scavenging activity. Kind of data set: Antioxidant activity of the compound assessed as DPPH radical scavenging activity at 50 uM. The data set is classed as functional. An outline of the steps:
(§1)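 Scavenging of the DPPH radical read by absorbance at 520 nm. % scavenging = (A_blank − A_sample)/A_blank × 100. Scavenging also followed at 0.5, 1, 2, 4, 6, 12 and 24 h. Three independent experiments, mean ± SD, one-way ANOVA.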

Data set [2] can be described thus: Antioxidant activity of the compound assessed as phosphate/Mo5 complex formation at 6.25 to 100 uM after 90 mins. The format is functional. An outline of the steps:
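Phosphomolybdenum method: compound incubated with 0.6 M H2SO4, 28 mM sodium phosphate and 4 mM ammonium molybdate at 95 °C for 90 min. After cooling to room temperature, absorbance read at 695 nm against a blank. Result expressed as vitamin C equivalent; three independent experiments, mean ± SD.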

The nature of data set [3]: Antioxidant activity of the compound in phosphate buffer at pH 6.6 assessed as potassium ferric cyanide ion reducing activity at 6.25 to 100 uM after 20 mins. The data set is classed as functional. Details: scale not given: the % may be the effect or the level left. An outline of the steps: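 Ferricyanide reducing power: sample in 0.2 M phosphate buffer, pH 6.6, incubated with 1% w/v potassium ferricyanide at 50 °C for 20 min. Reducing effect expressed relative to vitamin C; three independent experiments, mean ± SD.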

Data set [4] relates to Radical scavenging activity. Nature of the data set: Antioxidant activity of the compound assessed as DPPH radical scavenging activity. The format is functional. An outline of the steps:
as §1

The nature of data set [5]: Ratio of alpha-tocopherol IC50 to compound IC50 for antioxidant activity of the compound assessed as DPPH radical scavenging activity.
In data set [6] the test system is RAW264.7. Nature of the data set: Cytotoxicity against mouse RAW264.7 cells up to 100 uM after 24 hrs by MTT assay. The format is cell-based. The following applies: raw264.7, 24 h. An outline of the steps:
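RAW 264.7 cells (DMEM, 10% FBS, 2 mM glutamine, penicillin/streptomycin; 37 °C, 5% CO2) seeded at 1 × 10^4 cells/well. After 24 h, treated with a range of compound concentrations for 24 h. MTT (1 mg/mL) added for 4 h, formazan dissolved in DMSO, absorbance read at 540 nm.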

Data set [7] concerns RAW264.7. Kind of data set: Antioxidant activity in mouse RAW264.7 cells assessed as inhibition of H2O2-induced intracellular ROS formation after 30 mins in dark prior to H2O2 challenge measured after 30 mins post H2O2 challenge by H2DCF-DA based flow cytometry. The data set is classed as functional, cell-based. An outline of the steps: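 RAW 264.7 cells grown in DMEM/10% FBS at 37 °C, 5% CO2. Loaded with 20 µM H2DCF-DA in HBSS for 30 min, then compound (50 and 100 µM) in HBSS for 30 min at 37 °C in the dark. H2O2 challenge for 30 min, cells scraped and filtered, flow cytometry at 488 nm excitation. Geometric mean fluorescence reported; three independent experiments, mean ± SD.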
Background: A flow cytometer gives signals particle by particle.

Activity calls are given as the source filed them. The rule behind the calls is not given here.

As usually defined, the IC50 is the concentration that inhibits the measured activity by half.

Take `COc1cc([C@H]2N[C@@H](c3ccc(O)c(OC)c3)[C@H]3CCC[C@H]2C3=O)ccc1O`: the figures for the Activity in data set [1], in data set [2] and in data set [3] were 80%, 56.8% and 116%, respectively.

In the case of `COc1cc(/C=C/C(=O)CC(=O)/C=C/c2ccc(O)c(OC)c2)ccc1O` [CURCUMIN], the IC50 in data set [4] stood at 35.1 µM.

For the compound `Cc1c(C)c2c(c(C)c1O)CC[C@@](C)(CCC[C@H](C)CCC[C@H](C)CCCC(C)C)O2` [ALPHA-TOCOPHEROL], the IC50 in data set [4] came to 59 µM. For the same compound, the result in data set [1] was Active.

On to `Oc1ccccc1O` [CATECHOL], for which, in data set [4], the IC50 is 36 µM.

For the compound `O=C1[C@@H]2CCC[C@@H]1[C@H](c1ccc(O)c(O)c1)N[C@@H]2c1ccc(O)c(O)c1`, the Ratio IC50 in data set [5] amounted to 1. Moreover, in data set [4], the IC50 is 26.1 µM. In addition, the Activity result with RAW264.7 [6] is “Non-toxic”; in data set [1], 80%; in data set [2] it was 62.3%; in data set [3], 163%. In addition, the inhibition result in the data set with RAW264.7 [7] was “Dose-dependent effect”.

As for `O=C1O[C@H]([C@@H](O)CO)C(O)=C1O`, the result in data set [1] and in data set [3] was Active.
